The source of these data is ChEMBL document CHEMBL2021842, “COMPARE analysis of the toxicity of an iminoquinone derivative of the imidazo[5,4-f]benzimidazoles with NAD(P)H:quinone oxidoreductase 1 (NQO1) activity and computational docking of quinones as NQO1 substrates” (Bioorg Med Chem, 2012).

Where only a bound is given, the exact number is not on record here.

Assay [1] in a line: Cytotoxicity against human GM00637 cells assessed as reduction in mean cell viability after 72 hrs by MTT assay. It counts as cell-based. Particulars: GM00637, 72 h. The method in brief:
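SV40-transformed normal skin fibroblasts (GM00637) in MEM Eagle–Earle BSS with 15% heat-inactivated FBS, 2 mM L-glutamine, 2× amino acids and vitamins. Seeded at 10,000 cells/well and left 24 h to adhere. Ethanol-delivered compound (1% final) for 72 h at 37 °C, 5% CO₂. MTT formazan in DMSO read at 550/690 nm. Viability relative to vehicle; IC₅₀ by nonlinear regression.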
(Tetrazolium dyes change colour on reduction, which living cells bring about.)

A further assay has as its system HeLa. In words: Cytotoxicity against human HeLa cells assessed as reduction in mean cell viability after 72 hrs by MTT assay. It counts as functional, cell-based. The method in brief:
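HeLa-CCL-2 cells in DMEM with 10% heat-inactivated FBS, 2 mM L-glutamine and nonessential amino acids. Plated at 1000 cells/well with 24 h adherence. Treated in ethanol (1% final) for 72 h at 37 °C under 5% CO₂, with ethanol controls. Absorbance of DMSO-dissolved formazan at 550 nm, 690 nm reference. IC₅₀ by nonlinear regression of percent viability.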

For another assay, the system named is DU-145. In words: Cytotoxicity against human DU145 cells assessed as reduction in mean cell viability after 72 hrs by MTT assay. It counts as functional, cell-based. Particulars: DU-145, 72 h. Summed up: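 DU-145 prostate cells in RPMI-1640 with 10% heat-inactivated FBS, penicillin–streptomycin and 2 mM L-glutamine. Seeded at 2000 cells/well and left 24 h to adhere. Compound added in ethanol (1% final) for 72 h at 37 °C, 5% CO₂, with ethanol-only controls. Formazan dissolved in DMSO and read at 550 nm (690 nm reference). IC₅₀ derived by nonlinear regression of viability versus vehicle.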

As a reminder, the IC50 is the concentration that gives 50% inhibition. Take `O=C1c2nc3n(c2C(=O)c2nc4n(c21)CCCC4)CCC3`: the figures for the IC50 (in assay [1]; in the assay with HeLa; in the assay with DU-145) were 1270 nM, 950 nM and 790 nM, respectively.
As for `CCCCn1cnc2c1C(=O)c1nc3n(c1C2=O)CCCC3`, the figures for the IC50 (in assay [1]; with HeLa; in the assay on DU-145) were 2120 nM, 1280 nM and 1350 nM, respectively.
For `CO[C@@]12[C@H](COC(N)=O)C3=C(C(=O)C(C)=C(N)C3=O)N1C[C@@H]1N[C@@H]12` [MITOMYCIN], the IC50 in assay [1] was determined as 460 nM.
With `O=C1c2nc3n(c2C(=O)c2nc4n(c21)CCCCC4)CCCCC3`, the IC50 in assay [1] is more than 5000 nM; in the assay with HeLa it was 1780 nM; with DU-145, 4460 nM.
